Screening results (PubChem BioAssay)
KCNQ1 pot = potentiators or activators of KCNQ1 channel, primary screen, cell-based, thallium flux, high-throughput; AID 2648, 2010; CHO-K1 KCNQ1, thallium flux FluxOR fluorescence; active compounds read high; 310,000 tested, 0.35% active; Potassium voltage-gated channel subfamily KQT member 1 (Homo sapiens), P51787; B-score at 10 µM;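 active = fluorescence ratio B-score, a plate-corrected score, at least three library SD, with initial intensity B-score within 5 SD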
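assay system = CHO-K1 cells stably expressing KCNQ1 | medium = assay buffer, equal DMSO in all wells | timing = 37 °C overnight plating, 90-min dark dye load, 20-min compound pretreatment | measured by = kinetic FluxOR thallium fluorescence, 10-s 1-Hz baseline, 110-s post-stimulus read | measure = fluorescence change relative to baseline, converted to B score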
PHOSPHO1 inh = PubChem AID 1565 | Phosphoethanolamine/phosphocholine phosphatase (Homo sapiens), Q8TCT1 | recombinant PHOSPHO1, absorbance phosphatase assay | inhibition, % at 13.3 µM | 290,000 tested, 1.1% active; in the data active = inhibition above about 60%
KCNK9 block = KCNK9 potassium channel inhibitors, primary screen, HEK293 cells, thallium flux. B-score at 10 µM. 310,000 tested, 1.2% active. FluxOR thallium flux fluorescence; active compounds read low. Potassium channel subfamily K member 9 (Homo sapiens), Q9NPC2;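 active = ratio B-score over 3 SD below the library mean, with starting fluorescence within 5 SD of its mean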;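 note: negative B-score means less thallium flux so channel inhibition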
KCNK3 block = human KCNK3 channel inhibitors, primary screen, CHO cells, FluxOR thallium flux, B-score; FluxOR fluorescence; active compounds read low; B-score at 10 µM; 340,000 tested, 0.84% active;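 active = B-score under library mean minus 4 SD, starting fluorescence ratio at most library mean plus 5 SD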;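 note: more negative B-score means stronger inhibition of thallium flux through KCNK3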
hERG protect = hERG rescue from dofetilide block, primary screen, cell-based, CHO-hERG, FluxOR thallium flux, dofetilide IC70; Voltage-gated inwardly rectifying potassium channel KCNH2 (Homo sapiens), Q12809; dofetilide IC70 present; activation (rescue from dofetilide block), less the hit threshold, % at 10 µM; 310,000 tested, 0.51% active; AID 1511, 2009;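 active = activation above the mean of controls blocked by dofetilide plus 5 SD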;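 note: thallium influx through hERG after potassium depolarization seen as dye fluorescence rise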
KCNQ1 block = inhibitors of human KCNQ1 channel, primary screen, cell-based, thallium flux, high-throughput; Potassium voltage-gated channel subfamily KQT member 1 (Homo sapiens), P51787; CHO-K1 KCNQ1, FluxOR thallium flux fluorescence; active compounds read high; B-score at 10 µM; 310,000 tested, 1.3% active; AID 2642, 2010;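 active = compounds whose thallium flux B-score, printed positive for inhibition, exceeds three library SD while starting fluorescence stays within three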;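 note: channel opened by potassium depolarization with thallium stimulus after 20 min compound exposure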
KCNK9 inh conf = KCNK9 potassium channel inhibitors, confirmation, HEK293 cells, thallium flux, duplicate. shares compounds with KCNK9 block. FluxOR thallium flux fluorescence. inhibition, % at 10 µM. 4,900 tested, 43% active;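 active = thallium signal inhibited by more than 5 SD of the compound-free buffer control wells, on both duplicate plates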
Kir21 sel = mouse Kir2.1 channel inhibition, confirmation, selectivity assay for KCNK9 modulator project, cell-based, HEK293, thallium flux; shares compounds with KCNK9 block; inhibition, % at 10 µM; 4,900 tested, 4% active; Kir2.1 cells, FluxOR thallium flux fluorescence;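 active = thallium signal drop more than 5 SD beyond the mean of the no-compound control wells, seen in both duplicate plates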;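 note: signal is fluorescence rise after thallium addition divided by baseline fluorescence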
Target sequence (P35561 whole entry, looked up): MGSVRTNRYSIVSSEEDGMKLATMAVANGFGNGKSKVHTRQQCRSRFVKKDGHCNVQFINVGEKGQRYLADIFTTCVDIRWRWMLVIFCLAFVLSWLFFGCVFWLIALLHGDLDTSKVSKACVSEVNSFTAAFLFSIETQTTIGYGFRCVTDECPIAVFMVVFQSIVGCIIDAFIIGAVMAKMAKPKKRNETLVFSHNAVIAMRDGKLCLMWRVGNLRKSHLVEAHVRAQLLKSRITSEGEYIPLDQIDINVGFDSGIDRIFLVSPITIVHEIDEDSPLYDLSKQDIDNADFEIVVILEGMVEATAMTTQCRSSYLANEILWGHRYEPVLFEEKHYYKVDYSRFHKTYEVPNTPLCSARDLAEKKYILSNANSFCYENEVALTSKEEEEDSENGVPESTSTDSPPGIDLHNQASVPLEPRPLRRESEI
HEK293 Tl ctr = thallium flux in non-induced HEK293 cells, confirmation, counter-screen for KCNK9 inhibitor project, cell-based, second counter screen, non-induced KCNK9-HEK293 | shares compounds with KCNK9 block | FluxOR thallium flux | inhibition, % at 10 µM | 4,900 tested, 40% active | AID 492997, 2010;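 active = thallium signal drop beyond 5 SD of the untreated control mean, on both duplicate plates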
Of the large screens only hits and unclear results are named; the others gave an inactive call (follow-up assays come after a bar, where shown). Only some compounds are listed: those with a hit (about 4% of all), similar ones and a draw of the others.

O=C(Nc1cccc(-c2csc(Nc3ccccc3)n2)c1)c1ccccc1	none | KCNK9 inh conf inactive | Kir21 sel inactive | HEK293 Tl ctr inactive
CCOc1ccccc1OCCOCCOc1c(Cl)cccc1Cl	KCNK9 block -9 | KCNK9 inh conf inactive | Kir21 sel inactive | HEK293 Tl ctr 38%
COc1ccc2cc(C(=O)C3CCCN(C(=O)c4cccnc4)C3)ccc2c1 (configuration not stated)	none
Cc1ccc(C)c(NS(=O)(=O)c2cc(C(=O)Nc3ccccc3-c3ccccc3)ccc2C)c1	KCNK9 block -12, KCNK3 block -9.9 | KCNK9 inh conf 42% | Kir21 sel inactive | HEK293 Tl ctr 42%
CCc1cccc(CC)c1NC(=O)COC(=O)c1cccc(S(=O)(=O)N2CCc3ccccc3C2)c1	KCNK9 block -9.1 | KCNK9 inh conf 56% | Kir21 sel inactive | HEK293 Tl ctr 34%
Cc1cc(C(=O)N2CCCC(C(=O)c3ccc4ccccc4c3)C2)nn1C (configuration not stated)	none | KCNK9 inh conf inactive | Kir21 sel inactive | HEK293 Tl ctr inactive
COc1cc(OC)c2c(-c3ccccc3)cc(=O)oc2c1C(CCN1CCN(c2ccccc2)CC1)c1ccc(N(C)C)cc1 (configuration not stated)	none
c1ccc(C2[C@H]3CN(Cc4cccnc4)[C@H](c4ccccc4)C34CC2(c2ccccc2)C4)cc1 (some centres not stated)	none
CCC1Oc2ccc(C)cc2N(CC(=O)N(Cc2ccc(C)o2)C2CCCC2)C1=O (configuration not stated)	none | KCNK9 inh conf inactive | Kir21 sel inactive | HEK293 Tl ctr 34%
COCCCNc1nc(-c2ccc(Cl)cc2)nc2ccccc12	none
c1ccc2c(c1)CCCN2Cc1nnnn1CC1CCCO1 (configuration not stated)	none
CCOC(=O)C(NCCc1ccccc1F)(NC(=O)CC)C(F)(F)F (configuration not stated)	none
O=C(COC(=O)/C=C/C(=O)OCC(=O)Nc1ccccc1F)Nc1ccccc1F	none
O=C(NC(=S)N1CCN(c2ccc(Cl)cc2[N+](=O)[O-])CC1)c1ccco1	none
COc1cc(/C=N/N2C(=O)c3ccccc3NC2(C)c2cccc([N+](=O)[O-])c2)cc(Br)c1O (configuration not stated)	KCNK9 block -14 | KCNK9 inh conf 56% | Kir21 sel inactive | HEK293 Tl ctr 46%
COc1cccc(CNC(=O)c2cccc(NC(=O)C3=C(C)OCCS3)c2)c1	KCNK9 block -8.9 | KCNK9 inh conf 50% | Kir21 sel inactive | HEK293 Tl ctr inactive
O=C(c1cc2cc(F)ccc2[nH]1)N1CCN(c2cccc(Cl)c2)CC1	none | KCNK9 inh conf inactive | Kir21 sel inactive | HEK293 Tl ctr inactive
O=C(NCCc1ccccc1)c1ccc2nc(-c3ccco3)c(-c3ccco3)nc2c1	none
CC1CCN(c2ccccc2NC(=O)c2ccc(C#N)cc2F)CC1	none
CCN(c1ccccc1)S(=O)(=O)c1cc([N+](=O)[O-])ccc1N	KCNK9 block -11 | KCNK9 inh conf 41% | Kir21 sel 31% | HEK293 Tl ctr 33%
COc1ccc(Sc2nnc(Cc3ccccc3)c3ccccc23)cc1	KCNK9 block -15 | KCNK9 inh conf inactive | Kir21 sel inactive | HEK293 Tl ctr 27%
